Data as given in ChEMBL document CHEMBL3877296, “Design, synthesis, and biological evaluation of novel alkylsulfanyl-1,2,4-triazoles as cis-restricted combretastatin A-4 analogues” (Eur J Med Chem, 2017).

Experiments:
[1] = Cytotoxicity against human PC3 cells assessed as growth inhibition after 48 hrs by MTT assay; assay type: functional, cell-based; settings: PC-3, 48 h
How it was run: (§1)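 Cells were kept in DMEM with 10% FBS and seeded at 5000 cells/well, then attached for 24 h at 37 °C. Compounds came from 20 mM DMSO stocks, serially diluted in medium, with 0.1% DMSO as vehicle control. After 48 h at 37 °C, MTT (5 mg/mL) was added for 4 h, formazan dissolved in DMSO and A570 read. IC50 was fitted from % inhibition versus control, mean of three independent experiments.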

[2] = Cytotoxicity against human HCT116 cells assessed as growth inhibition after 48 hrs by MTT assay; assay type: functional, cell-based; settings: HCT-116, 48 h; how it was run: as §1
[3] = Cytotoxicity against human HT-29 cells assessed as growth inhibition after 48 hrs by MTT assay; assay type: functional, cell-based; settings: HT-29, 48 h; how it was run: as §1
Sus scrofa = organism: Sus scrofa; test: Inhibition of porcine brain tubulin polymerization at 10 uM in presence of GTP by spectrophotometric method relative to control
How it was run: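 Tubulin was purified from pig brain microtubule protein by three temperature-driven assembly/disassembly cycles, then phosphocellulose chromatography. Polymerization ran in PEM buffer (100 mM PIPES, 1 mM MgCl2, 1 mM EGTA) with 1 mM GTP and 5% glycerol at 37 °C, followed by light scattering at 340 nm. Percent inhibition came from plateau absorbance, with a DMSO negative control and a CA-4 reference run the same day.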

[4] = Cytotoxicity against human HepG2 cells assessed as growth inhibition after 48 hrs by MTT assay; assay type: functional, cell-based; settings: HepG2, 48 h; how it was run: as §1
[5] = Cell cycle arrest in human PC3 cells assessed as G2/M phase accumulation at 6 uM after 12 hrs by propidium iodide staining based flow cytometry (reference value: 15.81%); assay type: functional; settings: PC-3
How it was run: (§2)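 PC-3 cells were grown overnight in dishes to about 70% confluence, then exposed to three compound concentrations. Cells were trypsinized, washed in PBS, fixed overnight in 75% ice-cold ethanol, RNase-treated at 37 °C for 30 min, and stained with propidium iodide. Phase percentages (sub-G1, G0/G1, S, G2/M) were read by flow cytometry against untreated cells.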

[6] = Cell cycle arrest in human PC3 cells assessed as subG1 phase accumulation at 3 uM after 12 hrs by propidium iodide staining based flow cytometry (reference value: 0.29%); assay type: functional; settings: PC-3; how it was run: as §2
[7] = Cell cycle arrest in human PC3 cells assessed as S phase accumulation at 6 uM after 12 hrs by propidium iodide staining based flow cytometry (reference value: 31.7%); assay type: functional; settings: PC-3; how it was run: as §2
[8] = Cell cycle arrest in human PC3 cells assessed as G2/M phase accumulation at 12 uM after 12 hrs by propidium iodide staining based flow cytometry (reference value: 15.81%); assay type: functional; settings: PC-3; how it was run: as §2
[9] = Cell cycle arrest in human PC3 cells assessed as S phase accumulation at 12 uM after 12 hrs by propidium iodide staining based flow cytometry (reference value: 31.7%); assay type: functional; settings: PC-3; how it was run: as §2
[10] = Cell cycle arrest in human PC3 cells assessed as G2/M phase accumulation at 3 uM after 12 hrs by propidium iodide staining based flow cytometry (reference value: 15.81%); assay type: functional; settings: PC-3; how it was run: as §2
[11] = Cell cycle arrest in human PC3 cells assessed as subG1 phase accumulation at 12 uM after 12 hrs by propidium iodide staining based flow cytometry (reference value: 0.29%); assay type: functional; settings: PC-3; how it was run: as §2
[12] = Cell cycle arrest in human PC3 cells assessed as G2/M phase accumulation after 48 hrs by propidium iodide staining based flow cytometry; assay type: functional; settings: PC-3; how it was run: as §2
[13] = Cell cycle arrest in human PC3 cells assessed as subG1 phase accumulation at 6 uM after 12 hrs by propidium iodide staining based flow cytometry (reference value: 0.29%); assay type: functional; settings: PC-3; how it was run: as §2
[14] = Cell cycle arrest in human PC3 cells assessed as G0/G1 phase accumulation at 6 uM after 12 hrs by propidium iodide staining based flow cytometry (reference value: 51.58%); assay type: functional; settings: PC-3; how it was run: as §2
[15] = Cell cycle arrest in human PC3 cells assessed as G0/G1 phase accumulation at 3 uM after 12 hrs by propidium iodide staining based flow cytometry (reference value: 51.58%); assay type: functional; settings: PC-3; how it was run: as §2
[16] = Cell cycle arrest in human PC3 cells assessed as S phase accumulation at 3 uM after 12 hrs by propidium iodide staining based flow cytometry (reference value: 31.7%); assay type: functional; settings: PC-3; how it was run: as §2
[17] = Cell cycle arrest in human PC3 cells assessed as G0/G1 phase accumulation at 12 uM after 12 hrs by propidium iodide staining based flow cytometry (reference value: 51.58%); assay type: functional; settings: PC-3; how it was run: as §2

COc1cc(-c2nnc(SCc3ccc(C)cc3)n2-c2ccc(N(C)C)cc2)cc(OC)c1OC
IC50 [1]: 37.3 µM
IC50 [2]: > 60 µM
IC50 [3]: 27.4 µM
inhibition (Sus scrofa): 21%
IC50 [4]: > 60 µM

COc1ccc(C(=O)CSc2nnc(-c3cc(OC)c(OC)c(OC)c3)n2-c2ccc(OC)cc2)cc1
IC50 [1]: > 60 µM
IC50 [2]: > 60 µM
IC50 [3]: > 60 µM
inhibition (Sus scrofa): 30%
IC50 [4]: 18.1 µM

COc1cc(-c2nnc(SCC(=O)Nc3ccc(Cl)cc3)n2-c2ccc(N(C)C)cc2)cc(OC)c1OC
IC50 [1]: > 60 µM
IC50 [2]: 39.3 µM
IC50 [3]: > 60 µM
inhibition (Sus scrofa): 17%
IC50 [4]: > 60 µM

COc1cc(-c2nnc(SCC(=O)c3ccc4ccccc4c3)n2-c2ccc(N(C)C)cc2)cc(OC)c1OC
IC50 [1]: 18.1 µM
IC50 [2]: 54.5 µM
IC50 [3]: > 60 µM
inhibition (Sus scrofa): 26%
IC50 [4]: > 60 µM

COc1ccc(-n2c(SCC(=O)c3ccc(OC)c(O)c3)nnc2-c2cc(OC)c(OC)c(OC)c2)cc1
IC50 [1]: > 60 µM
IC50 [2]: > 60 µM
IC50 [3]: > 60 µM
IC50 [4]: > 60 µM

COc1cc(-c2nnc(SC)n2-c2ccc(N(C)C)cc2)cc(OC)c1OC
IC50 [1]: > 60 µM
IC50 [2]: > 60 µM
IC50 [3]: > 60 µM
IC50 [4]: > 60 µM

COc1ccc(-n2c(SCc3ccc(F)cc3)nnc2-c2cc(OC)c(OC)c(OC)c2)cc1
IC50 [1]: 35 µM
IC50 [2]: 38.7 µM
IC50 [3]: 50.7 µM
IC50 [4]: 35 µM

CCOC(=O)CSc1nnc(-c2cc(OC)c(OC)c(OC)c2)n1-c1ccc(N(C)C)cc1
IC50 [1]: > 60 µM
IC50 [2]: > 60 µM
IC50 [3]: 28.8 µM
IC50 [4]: > 60 µM

COc1ccc(-n2c(SCC(=O)C3CC3)nnc2-c2cc(OC)c(OC)c(OC)c2)cc1
IC50 [1]: 37.2 µM
IC50 [2]: > 60 µM
IC50 [3]: > 60 µM
inhibition (Sus scrofa): 36%
IC50 [4]: > 60 µM

CCSc1nnc(-c2cc(OC)c(OC)c(OC)c2)n1-c1ccc(OC)cc1
IC50 [1]: 57.7 µM
IC50 [2]: > 60 µM
IC50 [3]: > 60 µM
IC50 [4]: > 60 µM

COc1ccc(NC(=O)CSc2nnc(-c3cc(OC)c(OC)c(OC)c3)n2-c2ccc(N(C)C)cc2)cc1
IC50 [1]: 56.1 µM
IC50 [2]: > 60 µM
IC50 [3]: 51.4 µM
IC50 [4]: > 60 µM

CCSc1nnc(-c2cc(OC)c(OC)c(OC)c2)n1-c1ccc(N(C)C)cc1
IC50 [1]: 46.2 µM
IC50 [2]: > 60 µM
IC50 [3]: > 60 µM
IC50 [4]: > 60 µM

COc1ccc(-n2c(SCC(=O)c3ccc(F)cc3)nnc2-c2cc(OC)c(OC)c(OC)c2)cc1
IC50 [1]: 58.2 µM
IC50 [2]: > 60 µM
IC50 [3]: 42.5 µM
inhibition (Sus scrofa): 12%
IC50 [4]: 10.7 µM

COc1cc(-c2nnc(SCc3ccc(F)cc3)n2-c2ccc(N(C)C)cc2)cc(OC)c1OC
IC50 [1]: 46.5 µM
IC50 [2]: > 60 µM
IC50 [3]: 44.3 µM
IC50 [4]: 26.4 µM

COc1cc(-c2nnc(SCc3ccccc3)n2-c2ccc(N(C)C)cc2)cc(OC)c1OC
IC50 [1]: 55.8 µM
IC50 [2]: 54 µM
IC50 [3]: > 60 µM
IC50 [4]: > 60 µM

CCOC(=O)CSc1nnc(-c2cc(OC)c(OC)c(OC)c2)n1-c1ccc(OC)cc1
IC50 [1]: > 60 µM
IC50 [2]: > 60 µM
IC50 [3]: > 60 µM
IC50 [4]: > 60 µM

COc1ccc(-n2c(SC)nnc2-c2cc(OC)c(OC)c(OC)c2)cc1
IC50 [1]: > 60 µM
IC50 [2]: > 60 µM
IC50 [3]: > 60 µM
IC50 [4]: > 60 µM

COc1ccc(-n2c(SCC(=O)Nc3ccc(Cl)cc3)nnc2-c2cc(OC)c(OC)c(OC)c2)cc1
Activity [5]: 24.2%
Activity [6]: 0.43%
Activity [7]: 31.7%
Activity [8]: 34.8%
Activity [9]: 27.1%
Activity [10]: 20.1%
IC50 [1]: 6.29 µM
IC50 [2]: > 60 µM
Activity [11]: 0.37%
Activity [12]: Dose-dependent effect
Activity [13]: 0.62%
Activity [14]: 46%
Activity [15]: 48%
IC50 [3]: 58 µM
Activity [16]: 30.8%
Activity [17]: 37.8%
inhibition (Sus scrofa): 31%
IC50 [4]: > 60 µM

COc1cc(-c2nnc(S)n2-c2ccc(N(C)C)cc2)cc(OC)c1OC
IC50 [1]: > 60 µM
IC50 [2]: > 60 µM
IC50 [3]: > 60 µM
IC50 [4]: > 60 µM

COc1cc(-c2nnc(SCC(=O)c3ccccc3)n2-c2ccc(N(C)C)cc2)cc(OC)c1OC
IC50 [1]: 38.6 µM
IC50 [2]: 42.5 µM
IC50 [3]: 45.1 µM
inhibition (Sus scrofa): 16%
IC50 [4]: 18.9 µM

COc1ccc(C(=O)CSc2nnc(-c3cc(OC)c(OC)c(OC)c3)n2-c2ccc(N(C)C)cc2)cc1O
IC50 [1]: > 100 µM
IC50 [2]: > 100 µM
IC50 [3]: > 60 µM
IC50 [4]: > 100 µM

COc1ccc(-n2c(SCC(=O)c3ccc4ccccc4c3)nnc2-c2cc(OC)c(OC)c(OC)c2)cc1
IC50 [1]: > 60 µM
IC50 [2]: > 60 µM
IC50 [3]: 53.4 µM
IC50 [4]: > 60 µM

COc1ccc(CSc2nnc(-c3cc(OC)c(OC)c(OC)c3)n2-c2ccc(N(C)C)cc2)cc1
IC50 [1]: > 60 µM
IC50 [2]: 1.15 µM
IC50 [3]: > 60 µM
inhibition (Sus scrofa): 49%
IC50 [4]: > 60 µM

COc1cc(-c2nnc(SCC(=O)C3CC3)n2-c2ccc(N(C)C)cc2)cc(OC)c1OC
IC50 [1]: 45.9 µM
IC50 [2]: > 60 µM
IC50 [3]: > 60 µM
IC50 [4]: > 60 µM

COc1ccc(/C=C\c2cc(OC)c(OC)c(OC)c2)cc1O [COMBRETASTATIN A4]
IC50 [1]: 22 µM
IC50 [2]: 6.1 µM
IC50 [3]: 1.96 µM
inhibition (Sus scrofa): 80%
IC50 [4]: 5.29 µM

COc1ccc(-n2c(S)nnc2-c2cc(OC)c(OC)c(OC)c2)cc1
IC50 [1]: > 60 µM
IC50 [2]: > 60 µM
IC50 [3]: > 60 µM
IC50 [4]: 57.5 µM

COc1ccc(C(=O)CSc2nnc(-c3cc(OC)c(OC)c(OC)c3)n2-c2ccc(N(C)C)cc2)cc1
IC50 [1]: 22 µM
IC50 [2]: > 60 µM
IC50 [3]: 64 µM
inhibition (Sus scrofa): 38%
IC50 [4]: 18.8 µM

COc1ccc(NC(=O)CSc2nnc(-c3cc(OC)c(OC)c(OC)c3)n2-c2ccc(OC)cc2)cc1
IC50 [1]: 25.8 µM
IC50 [2]: > 60 µM
IC50 [3]: 45.2 µM
inhibition (Sus scrofa): 10%
IC50 [4]: > 60 µM

COc1ccc(-n2c(SCc3ccc(C)cc3)nnc2-c2cc(OC)c(OC)c(OC)c2)cc1
IC50 [1]: 56.5 µM
IC50 [2]: 33.3 µM
IC50 [3]: > 60 µM
inhibition (Sus scrofa): 15%
IC50 [4]: 31.6 µM

COc1ccc(-n2c(SCc3ccccc3)nnc2-c2cc(OC)c(OC)c(OC)c2)cc1
IC50 [1]: 34.1 µM
IC50 [2]: 42.4 µM
IC50 [3]: > 60 µM
inhibition (Sus scrofa): 16%
IC50 [4]: > 60 µM

COc1ccc(CSc2nnc(-c3cc(OC)c(OC)c(OC)c3)n2-c2ccc(OC)cc2)cc1
IC50 [1]: 40.3 µM
IC50 [2]: 49.6 µM
IC50 [3]: > 60 µM
inhibition (Sus scrofa): 29%
IC50 [4]: 41.1 µM

COc1ccc(-n2c(SCC(=O)c3ccccc3)nnc2-c2cc(OC)c(OC)c(OC)c2)cc1
IC50 [1]: > 60 µM
IC50 [2]: > 60 µM
IC50 [3]: > 60 µM
IC50 [4]: 16.2 µM

COc1cc(-c2nnc(SCC(=O)c3ccc(F)cc3)n2-c2ccc(N(C)C)cc2)cc(OC)c1OC
IC50 [1]: 42.3 µM
IC50 [2]: 31.1 µM
IC50 [3]: 78 µM
IC50 [4]: > 60 µM
